Assay outcomes as filed in PubChem BioAssay.
The list is not random: actives were taken first. Their share in the collection is about 1.5%.
EBI2 block: blocks human EBI2 receptor beta-arrestin signaling. inhibition, % at 5 µM. AID 651636. P32249. 0.81% of 360,000 active. EBI2 beta-arrestin recruitment, luminescence, 7a,25-OHC stimulated; in the data active = inhibition above about 38%;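 note: enzyme fragment complementation signal reports receptor beta-arrestin coupling in cells; 0% = agonist plus DMSO wells and 100% = wells without agonist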
Target sequence (P32249 whole entry, looked up, the tested form may be a part): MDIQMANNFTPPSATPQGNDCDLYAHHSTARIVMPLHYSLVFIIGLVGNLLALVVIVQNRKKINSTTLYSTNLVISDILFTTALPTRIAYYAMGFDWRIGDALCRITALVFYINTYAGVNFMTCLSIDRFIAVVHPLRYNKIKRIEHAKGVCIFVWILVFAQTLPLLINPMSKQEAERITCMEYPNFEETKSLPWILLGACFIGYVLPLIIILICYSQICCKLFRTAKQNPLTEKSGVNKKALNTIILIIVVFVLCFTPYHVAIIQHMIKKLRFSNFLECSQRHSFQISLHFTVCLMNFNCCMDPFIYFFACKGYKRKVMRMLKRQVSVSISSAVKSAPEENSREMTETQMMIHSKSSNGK
APJ antag: APJ receptor antagonism. P35414. CHO-K1 APJ beta-arrestin complementation, luminescence. inhibition, % at 20 µM. 0.32% of 330,000 active. AID 2521;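 active = inhibition above about 40% at 20 µM, limit read from the data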;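 note: cells challenged with 10 nM apelin-13 agonist together with compound; plate controls were apelin-13 plus DMSO wells for no effect and DMSO wells lacking apelin-13 for full effect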
CCR6 antagonist: CCR6 (human) receptor antagonism; inhibition, % at 20 µM; AID 493098; P51684; CHO-K1 CCR6 PathHunter beta-arrestin, luminescence, CCL20-stimulated; 0.49% of 340,000 active;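 active = compounds whose inhibition of the agonist-driven luminescence signal at 20 µM reaches about 50%, limit read from the data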;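 note: cells stimulated with CCL20 at 14 nM final; plate controls were DMSO with CCL20 for no effect and DMSO without agonist for full effect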
CXCR6 block: blocks human CXCR6 beta-arrestin recruitment; O00574; CHO-K1 PathHunter CXCR6 beta-arrestin, luminescence; inhibition, % at 20 µM; 0.36% of 360,000 active; in the data active = inhibition above about 34%, passing the limit was not always enough;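 note: antagonist mode with CXCL16 agonist at 10 nM final; 0% = 10 nM CXCL16 with DMSO and 100% = unstimulated wells without agonist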
APJ ag: activates the human apelin receptor APJ; P35414; CHO-K1 APJ PathHunter beta-arrestin, luminescence; 0% DMSO wells, 100% apelin; activation, % at 20 µM; 0.11% of 330,000 active;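 active = activation more than six SD over the plate average, tested at 20 µM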;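 note: 0% = DMSO alone and 100% = apelin-13 at 10 nM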
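Material: engineered CHO-K1 APJ arrestin reporter cells; amount: 1000 CHO-K1 reporter cells seeded per well; incubation: compound stimulation 90 min at 25 °C, detection 60 min; signal: luminescent beta-gal fragment complementation, chemiluminescent substrate; read-out basis: APJ agonist activity; controls: DMSO-only wells as negative, 10 nM Apelin-13 as positive control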
Starred values were filed as active, the others as inactive; . = not tested or not shown; ! = not confirmed by another sample.

SMILES | EBI2 block | APJ antag | CCR6 antagonist | CXCR6 block | APJ ag
CCOc1ccc(C2=Nn3c(nnc3-c3cccnc3)SC2)cc1 | 16 | -2 | 23 | 14 | -2
O=C(CNc1cccc([N+](=O)[O-])c1)NCCCc1ccccc1 | -1 | 35 | 14 | 8 | -2
COc1cc(/C=N/NC(=S)NC2CC3CC2C2C=CCC32)ccc1O (stereo not drawn) | 45* | 5 | 6 | 14 | 5
COc1cc(/C=N/N=C(N)N)ccc1OCc1ccccc1Cl | -20 | -21 | 0 | -11 | 22*
CCOC(=O)C1=CCN(S(=O)(=O)c2ccccc2F)C1c1cccc(Cl)c1 (stereo not drawn) | -26 | . | . | 4 | .
Cc1ccc(-c2nc3ccc(C)cn3c2Cc2cccc(Cl)c2)cc1 | 35 | . | . | 31 | .
CN(C)CCn1c2c(c(SCC(=O)Nc3cccc4ccccc34)nc1=O)CCC2 | -11 | -25 | 1 | -2 | 0
CC(=O)Nc1ccc(S(=O)(=O)Nc2cccc3cccnc23)cc1 | -7 | 8 | 32 | -4 | -4
Cc1cccc2c1NC(=O)C2(c1ccc(O)cc1)c1ccc(O)cc1 | -5 | 4 | 1 | 7 | -4
CC(C)(C)c1ccc(/C=N/NC(=S)NCc2ccccc2)cc1 | 18 | -3 | 20 | 10 | -2
Clc1ccccc1Oc1cnc2ccccc2n1 | 1 | 7 | 15 | -2 | -4
Cc1cc(C)c2nc(SCC(=O)N3CC(=O)Nc4ccccc43)c(C#N)cc2c1 | 49* | -27 | -2 | 8 | -1
O=C1C(Cl)=C(Nc2ccccc2)C(=O)c2ccccc21 | 25 | . | 53* | 36 | .
CCN1CCN(CC(O)COc2ccc3c(c2)CCC3)CC1 (stereo not drawn) | -5 | 6 | -6 | -1 | -2
CCCCC1C(=O)N(c2ccccc2)N(c2ccc(O)cc2)C1=O (stereo not drawn) | 22 | 22 | 57* | 43* | -7
CC(=O)c1ccc(S(=O)(=O)NCC(=O)N2CCN(C/C=C/c3ccccc3)CC2)cc1 | 19 | -1 | 7 | 3 | 0
CC(C)(C)c1ccc(C(=O)NCc2ccccc2)cc1 | 34 | 4 | 7 | -12 | 8
COc1cc(/C=C2/C(=O)N(c3ccc([N+](=O)[O-])cc3)N=C2N2CCOCC2)ccc1O | 6 | 32 | 55* | 37 | -3
CC(=O)c1ccc(NC(=O)C(C)OC(=O)c2cccc(-n3cnnn3)c2)cc1 (stereo not drawn) | 4 | -7 | 23 | -2 | -3
CCN(CC(=O)NCc1ccc(Cl)cc1)C(=O)/C=C/c1ccco1 | -7 | 8 | 2 | -2 | -1
C=CCn1c(Sc2ncc([N+](=O)[O-])s2)n[nH]c1=O | 6 | 31 | 56* | 42* | 11
O=C(NCCS(=O)(=O)c1ccc(Br)cc1)c1ccccc1 | -6 | 9 | 1 | -15 | -10
CCCCC[C@H](C)N1C[C@@H](COCc2ccccc2)Oc2cc(N3CC[C@@H](O)C3)ccc2S1(=O)=O | 9 | . | . | 3 | .
CN(C)S(=O)(=O)c1cccc(NC(=O)CSc2cccc3cccnc23)c1 | 29 | 11 | 71* | 51* | -6
Cc1cc2cc(CCNC(=O)CCc3ccccc3)c(=O)[nH]c2cc1C | 1 | 6 | -2 | 2 | -3
SMILES | EBI2 block | APJ antag | CCR6 antagonist | CXCR6 block | APJ ag
O=C1Nc2ccccc2C1=Nc1ccc(-c2nnc3n2CCCCC3)cc1 | 14 | -14 | 62*! | 4 | -4
CCCN1/C(=C2/SC(=S)N(CC)C2=O)C=Cc2ccccc21 | 3 | 37 | 54* | 34 | -9
Cc1ccc(S(=O)(=O)N2CCOCC2)cc1NC(=O)COC(=O)C1=COCCO1 | -9 | 23 | 0 | -4 | -4
O=C1NC[C@@H](c2ccccc2)OC(=O)[C@@H](Cc2ccc(F)cc2)CC/C=C/C[C@@H]1CC(=O)N(CCO)Cc1ccccc1 | 21 | . | 50 | 56* | .
CC1(O)CC(c2ccc(Cl)cc2)=NN1C(=O)c1ccc(Cl)cc1 (stereo not drawn) | 17 | 4 | 57* | 28 | -4
O=C(O)c1ccc(N2C(=O)/C(=C/c3ccc(-c4ccc([N+](=O)[O-])cc4)o3)C=C2c2ccccc2)cc1 | -9 | 19 | . | 45* | -2
CN(c1ccc(OCC(=O)NCCc2ccccc2)cc1)S(=O)(=O)c1ccc(Cl)cc1 | 34 | -7 | 31 | 10 | -5
O=C1C(F)=CC(COC(c2ccccc2)(c2ccccc2)c2ccccc2)OC1n1cc(F)c(=O)[nH]c1=O (stereo not drawn) | -6 | . | 99* | 67* | .
Cc1ccccc1C(=O)Nc1cccc(C(=O)N/N=C/c2cc(Cl)cc([N+](=O)[O-])c2O)c1 | 8 | 27 | 71* | 34 | -8
COc1ccc(/C=C2\CN(Cc3ccccc3)C/C(=C\c3ccc(OC)c(O)c3)C2=O)cc1O | -7 | 11 | 20 | 52* | 2
COC(=O)c1ccc(NC(=S)NC(=O)c2cc(-c3ccccc3)nc3ccccc23)cc1 | 22 | 35 | 53* | 30 | 0
NC(=O)c1ccsc1NC(=O)COC(=O)/C=C/c1ccc([N+](=O)[O-])cc1 | 4 | -40 | -2 | -22 | -5
Cc1ccc(C)c(N2CCN(C(=O)c3cc4ccccn4n3)CC2)c1 | 58* | 5 | 8 | 4 | 1
Cc1cccc2sc(N(CCCN(C)C)C(=O)c3ccc(S(=O)(=O)N4CCc5ccccc5C4)cc3)nc12 | -4 | -5 | -5 | 5 | 21
CCOC(CN=c1nc(N(C)C)ss1)OCC | -3 | . | 92* | 60* | .
CN(C)c1nc(=NCc2ccco2)ss1 | 13 | . | 104* | 100* | .
Cc1[nH]c2ccccc2c1C(=O)COC(=O)c1ccc[n+]([O-])c1 | -9 | -5 | 7 | 2 | -2
COc1ccc(N2C(=O)c3ccccc3C2=O)cc1 | -5 | 1 | 0 | -1 | -1
O=C(C1=C[C@H](c2csc3ccccc23)C[C@H](OCc2ccc(CO)cc2)O1)N1CCN(Cc2ccc3c(c2)OCO3)CC1 | 51* | -4 | 11 | 7 | -1
O=C1ON=C(c2ccccc2)/C1=C/c1ccc(O)cc1 | -34 | 8 | 39 | 46* | -2
Cc1nc2ccc(NC(=O)c3cc([N+](=O)[O-])cc([N+](=O)[O-])c3Cl)cc2s1 | -10 | . | 97* | 10 | .
CC1(C)CCCN(C(=O)c2ccc3c(c2NCCO)C(=O)c2ccccc2C3=O)C1 | 38* | -12 | 22 | 0 | -1
O=C(Cn1sc2ccccc2c1=O)NC12CC3CC(CC(C3)C1)C2 | 32 | 3 | 29 | 41* | 8
Cc1ccc(C(=O)NC(=S)Nc2cccc3c(C)cc(C)nc23)cc1 | 34 | 1 | 51* | 20 | -1
O=C1S/C(=C\c2ccc(N3CCOCC3)o2)C(=O)N1Cc1ccc(F)cc1 | 47* | 23 | 30 | 13 | -5
O=c1nc2cccc3c2=c(/c1=C(\O)c1ccccc1)c1ccccc1c3=O | 2 | 26 | 52* | 31 | 1
CN1CCN(C(=O)c2ccc3ccccc3c2)CC1 | 41 | -14 | 11 | -5 | -4
N#CC1C(=O)NC(c2ccccc2)=CC1c1ccccc1 (stereo not drawn) | -16 | . | 52* | 22 | .
O=C(COC(=O)c1ccc(Cl)c([N+](=O)[O-])c1)NC1CCCC1 | -6 | 19 | 1 | -6 | -4
COc1ccc(C(=O)C[n+]2ccc3c(c2)nc(-c2cc(OC)c(OC)cc2OC)n3C)cc1 | -4 | 11 | -2 | 4 | -2
